Data on six compounds can be found in article PMC11040122 (Heliyon, 2024).

One assay has as its system Sf9 cells. Description: In vitro toxicity / cell growth inhibition rate. Type of assay: cell-based, Spodoptera frugiperda. Conditions: MTT assay, 72 h of treatment. The gist of the method:
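Sf9 cells (2 × 10^4 cells/mL) in Grace's medium with 10 % FBS, exposed in triplicate to test compound (0.5–100 μM, from DMSO stocks); DMSO negative control. Incubated at 30 °C, humidified, no CO2, for 3–5 days until control wells near confluent. MTT (5 mg/mL) added for 4 h at 30 °C, formazan dissolved in DMSO, A570 read. IR = (1 − At/Ac) × 100; mean ± SD.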
A general note: Tetrazolium assays rely on reduction of a dye to a coloured formazan, in cell work by metabolically active cells.
`COc1c(O)cc2oc3cc(O)c(CC=C(C)C)c(O)c3c(=O)c2c1CC=C(C)C` [Alpha-mangostin]: the “%IR At 100 μM (percent inhibition of cell growth rate)” value was 52.18%.

For another assay, the system named is SlSCP-2.
Assay: not given
The conditions noted are these: read-out: IC50 values reported for natural compounds; cited from earlier work.
For the compound `CCCCC/C=C\C/C=C\C/C=C\C/C=C\CCCC(=O)O` [arachidonate], the IC50 was 18.1 µM.

Regarding `CCCCCCCC/C=C\CCCCCCCC(=O)O` [oleic acid], the IC50 was 24.4 µM.

On to `CCCCCCCCCCCCCCCCCC(=O)O` [stearic acid], for which the concentration for half-maximal inhibition (IC50) is 39.8 µM.

On to `CCCCCCCCCCCCCCCC(=O)O` [palmitic acid], for which the IC50 is 59.1 µM.

`CC(C)CCC[C@@H](C)[C@H]1CC[C@H]2[C@@H]3CC=C4C[C@@H](O)CC[C@]4(C)[C@H]3CC[C@]12C` [cholesterol]: the IC50 is 50.1 µM.

By IC50 is commonly meant the point on the concentration scale where inhibition reaches its midpoint.
